{"data": "Results gathered from unrelated publications", "note": "Each line is one published result; the experiments were not run side by side."}
{"Structure (SMILES)": "O=C(Cc1c[nH]c2ccccc12)Nc1ccc(I)cc1", "effect on": "ABTS scavenging", "measurement": "IC50", "value": "660 nM"}
{"Structure (SMILES)": "O=C(CN1C(=O)/C(=C/c2cccs2)SC1=S)Nc1ccccc1", "target or system": "A549", "effect on": "cell growth or viability", "technique": "MTT", "concentration": "10 µM", "measurement": "inhibition", "value": "23.5%"}
{"Structure (SMILES)": "O=C(Nc1ccccc1-c1ccc(F)c(F)c1)c1nccnc1C(F)(F)F", "target or system": "Colletotrichum gloeosporioides", "effect on": "microbial growth", "measurement": "EC50", "value": "> 100 µg/mL"}
{"Structure (SMILES)": "COc1cc(Nc2nccc(-c3cnn4nc(OC)ccc34)n2)cc(C(F)(F)F)c1", "target or system": "Ishikawa", "effect on": "cell growth or viability", "technique": "ATP luminescence", "measurement": "IC50", "value": "450 nM"}
{"Structure (SMILES)": "CO/N=C1\\CN(c2nc3c(cc2F)c(=O)c(C(=O)O)cn3C2CC2)CC1CN (stereo not drawn)", "target or system": "Moraxella catarrhalis", "effect on": "microbial growth", "measurement": "MIC", "value": "2 µg/mL"}
{"Structure (SMILES)": "O=C(CN1C(=O)/C(=C/c2cccc(Br)c2)SC1=S)Nc1ccccc1", "target or system": "PC-3", "effect on": "cell growth or viability", "technique": "MTT", "concentration": "10 µM", "measurement": "inhibition", "value": "27.3%"}
{"Structure (SMILES)": "Cc1ccc(Cl)cc1NC(=O)Cc1c[nH]c2ccccc12", "effect on": "ABTS scavenging", "measurement": "IC50", "value": "1280 nM"}
{"Structure (SMILES)": "O=C(CN1C(=O)/C(=C/c2ccccc2O)SC1=S)Nc1ccccc1", "target or system": "A549", "effect on": "cell growth or viability", "technique": "MTT", "concentration": "10 µM", "measurement": "inhibition", "value": "34.5%"}
{"Structure (SMILES)": "O=C(Cc1c[nH]c2ccccc12)Nc1cccc(Br)c1", "effect on": "ABTS scavenging", "measurement": "IC50", "value": "1140 nM"}
{"Structure (SMILES)": "Clc1ccccc1C(c1ccccc1)(c1ccccc1)n1ccnc1", "target or system": "Mucor", "effect on": "microbial growth", "technique": "disc diffusion", "concentration": "20000 µg/mL", "measurement": "inhibition zone", "value": "22 mm"}
{"Structure (SMILES)": "O=C(CN1C(=O)/C(=C/c2ccc[nH]2)SC1=S)Nc1ccccc1", "target or system": "A549", "effect on": "cell growth or viability", "technique": "MTT", "concentration": "10 µM", "measurement": "inhibition", "value": "21.4%"}
{"Structure (SMILES)": "COc1ccc(-c2ccc(-c3ccc(C(=N)N)nc3)s2)cc1Cl", "target or system": "U-251", "effect on": "cell growth or viability", "technique": "SRB", "measurement": "GI50", "value": "1820 nM"}
